Laboratory results from ChEMBL document CHEMBL1146084, “Discovery of orally efficacious melanin-concentrating hormone receptor-1 antagonists as antiobesity agents. Synthesis, SAR, and biological evaluation of bicyclo[3.1.0]hexyl ureas” (J Med Chem, 2006).

Tests used:
[1] = system: Mus musculus; experiment: Reduction of food intake in orally dosed C57BL/6N DIO mouse after 6 hrs at 30 mg/kg relative to control; type: functional; settings: route oral
Procedure, shortened: (§1)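 Male C57Bl/6NCrl:BR mice made obese on a 45%-fat diet, individually housed, 12 h light/dark, 22 °C; acclimated to oral 20% hydroxypropyl-β-cyclodextrin vehicle for 2-3 days. Single oral 30 mg/kg dose in 20% HPβCD; food intake weighed to 0.01 g at 2, 6 and 24 h, expressed as % of vehicle ± SEM.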

[2] = system: Mus musculus; experiment: Reduction of food intake in orally dosed C57BL/6N DIO mouse after 24 hrs at 30 mg/kg relative to control; type: functional; settings: route oral; procedure, shortened: as §1
[3] = system: Mus musculus; experiment: Reduction of food intake in orally dosed C57BL/6N DIO mouse after 2 hrs at 30 mg/kg relative to control; type: functional; settings: route oral; procedure, shortened: as §1
[4] = target: Melanin-concentrating hormone receptor 1 (Mus musculus) (UniProt Q8JZL2); experiment: Receptor occupancy ex vivo by displacement of [125I]S36057 binding from MCHR1 in C57BL/6N mouse brain after 6 hrs at 30 mg/kg, po; type: functional, organism-based; set-up: dose 30 mg/kg
Procedure, shortened: (§2)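 Male C57Bl/6NCrl:BR mice given vehicle (HPβCD) or compound orally; killed by CO2 at 6 or 24 h post-dose (chronic studies: 24 h after last daily dose, n = 3/group). 16 µm frozen caudate putamen sections incubated 30 min at room temperature with 700 pM [125I]-S36057 in MCH-R1 binding buffer; 1 µM MCH defines nonspecific binding. Phosphorimager quantitation; % inhibition versus vehicle.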

[5] = AUC (0-6h) in rat at 10 mg/kg, po; type: ADME, organism-based, Plasma; set-up: time < 6 hr, dose 10 mg/kg, route oral; settings: plasma
[6] = target: Melanin-concentrating hormone receptor 1 (Mus musculus) (UniProt Q8JZL2); experiment: Receptor occupancy ex vivo by displacement of [125I]S36057 binding from MCHR1 in C57BL/6N mouse brain after 24 hrs at 30 mg/kg, po; type: functional, organism-based; set-up: dose 30 mg/kg; procedure, shortened: as §2
[7] = target: T1, Melanin-concentrating hormone receptor 1 (Homo sapiens, UniProt Q99705); experiment: Displacement of [125I]MCH from human MCHR1 expressed in CHO cell; type: cell-based
[8] = target: T1, Melanin-concentrating hormone receptor 1; experiment: Inhibition of MCH-mediated calcium influx in CHO cells expressing human MCHR1 by FLIPR assay; type: functional, cell-based
Procedure, shortened: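 After two washes, treated with vehicle (buffer, 2% DMSO) or compound, then stimulated with 30 nM MCH; intracellular Ca²⁺ change read by FLIPR.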

Melanin-concentrating hormone receptor 1 (Mus musculus), sequence (Q8JZL2 whole entry): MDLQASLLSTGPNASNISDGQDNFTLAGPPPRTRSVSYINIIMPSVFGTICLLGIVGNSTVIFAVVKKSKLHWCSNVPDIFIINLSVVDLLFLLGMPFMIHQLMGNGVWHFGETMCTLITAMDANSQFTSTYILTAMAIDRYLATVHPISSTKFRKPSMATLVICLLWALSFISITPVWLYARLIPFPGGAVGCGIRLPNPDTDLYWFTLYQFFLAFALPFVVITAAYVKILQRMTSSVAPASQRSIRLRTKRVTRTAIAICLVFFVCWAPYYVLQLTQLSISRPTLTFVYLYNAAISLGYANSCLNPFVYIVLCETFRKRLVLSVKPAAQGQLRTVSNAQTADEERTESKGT
T1 sequence (Q99705 whole entry): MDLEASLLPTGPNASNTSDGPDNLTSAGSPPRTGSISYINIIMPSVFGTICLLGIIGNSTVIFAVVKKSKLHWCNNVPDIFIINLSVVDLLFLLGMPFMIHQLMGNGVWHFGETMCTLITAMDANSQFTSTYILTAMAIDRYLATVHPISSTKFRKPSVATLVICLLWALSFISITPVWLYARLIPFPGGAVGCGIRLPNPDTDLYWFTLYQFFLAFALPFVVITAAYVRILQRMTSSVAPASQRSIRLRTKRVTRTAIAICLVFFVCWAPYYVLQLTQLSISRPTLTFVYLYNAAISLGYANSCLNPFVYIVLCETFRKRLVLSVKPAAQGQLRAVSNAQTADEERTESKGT

Row | SMILES | Activity [4] [%] | AUC(0-t) at 6 h [5] [ng·h/mL] | Activity [6] [%] | Ki [7] [nM] | other results
1 | N#Cc1cccc([C@]23CC[C@@H](N(CCN4CC[C@@H](O)C4)C(=O)Nc4ccc(F)c(C(F)(F)F)c4)[C@H]2C3)c1 | 81 | 2190 |  |  | Food intake (% of vehicle control) [1]: 68.2%; Food intake (% of vehicle control) [2]: 80.8%; Food intake (% of vehicle) [3]: 65.7%
2 | CN1CCN(CCCN(C(=O)Nc2ccc(F)c(Cl)c2)[C@@H]2CC[C@]3(c4ccccc4)C[C@H]23)CC1 (relative stereo) | 79 | 1130 | 0 |  | 
3 | CN1CCN(CCCN(C(=O)Nc2ccc(F)c(Cl)c2)[C@@H]2CC[C@]3(c4cc(F)cc(F)c4)C[C@H]23)CC1 (relative stereo) | 65 | 2740 | 0 | 7 | 
4 | N#Cc1cccc([C@]23CC[C@@H](N(CCN4CC[C@@H](O)C4)C(=O)Nc4ccc(F)c(Cl)c4)[C@H]2C3)c1 (stereo in doubt; (+)-23c) | 32 |  |  |  | 
5 | CN1CCN(CCCN(C(=O)Nc2ccc(F)c(Cl)c2)[C@@H]2CC[C@]3(c4ccc(S(C)(=O)=O)cc4)C[C@H]23)CC1 (relative stereo) | 8 | 2340 |  | 9.3 | 
6 | CC(=O)Nc1cccc([C@]23CC[C@@H](N(CCCN4CCN(C)CC4)C(=O)Nc4ccc(F)c(Cl)c4)[C@H]2C3)c1 (relative stereo) | 18 |  | 0 |  | 
7 | N#Cc1cccc([C@]23CC[C@@H](N(CCN4CCCC4)C(=O)Nc4ccc(F)c(Cl)c4)[C@H]2C3)c1 (relative stereo) |  | 822 |  |  | 
8 | N#Cc1cccc([C@@]23CC[C@H](N(CCN4CCCC4)C(=O)Nc4cc(Cl)cc(Cl)c4)[C@@H]2C3)c1 | 69 | 1490 |  | 15 | 
9 | COc1cccc([C@]23CC[C@@H](N(CCCN4CCN(C)CC4)C(=O)Nc4ccc(F)c(C(F)(F)F)c4)[C@H]2C3)c1 (relative stereo) | 73 | 571 | 0 | 2.9 | Kb [8]: 8 nM
10 | CN1CCN(CCCN(C(=O)Nc2ccc(F)c(Cl)c2)[C@@H]2CC[C@]3(c4cccc(S(C)(=O)=O)c4)C[C@H]23)CC1 (relative stereo) |  |  |  | 727 | 
11 | CN1CCN(CCCCN(C(=O)Nc2ccc(F)c(C(F)(F)F)c2)[C@@H]2CC[C@]3(c4cccc(C#N)c4)C[C@H]23)CC1 (relative stereo) | 85 | 1680 |  |  | Food intake (% of vehicle control) [1]: 81.6%; Food intake (% of vehicle control) [2]: 89.1%; Food intake (% of vehicle) [3]: 81.1%
12 | CN1CCN(CCCN(C(=O)Nc2ccc(F)c(Cl)c2)[C@@H]2CC[C@]3(c4cccc(NS(C)(=O)=O)c4)C[C@H]23)CC1 (relative stereo) |  |  |  | 394 | 
13 | CN1CCN(CCCN(C(=O)Nc2ccc(F)c(Cl)c2)[C@@H]2CC[C@]3(c4cccnc4)C[C@H]23)CC1 (relative stereo) | 25 |  | 11 |  | 
14 | CS(=O)(=O)c1ccc([C@]23CC[C@@H](N(CCCN4CCCC4=O)C(=O)Nc4ccc(F)c(Cl)c4)[C@H]2C3)cc1 (relative stereo) |  |  |  | 1620 | 
15 | CN1CCN(CCCN(C(=O)Nc2ccc(F)c(Cl)c2)[C@@H]2CC[C@]3(c4cccc(N)c4)C[C@H]23)CC1 (relative stereo) | 37 |  | 17 | 10 | 
16 | CN1CCN(CCCN(C(=O)Nc2ccc(F)c(C(F)(F)F)c2)[C@@H]2CC[C@]3(c4cccc(F)c4)C[C@H]23)CC1 (relative stereo) | 85 | 888 | 10 | 2.3 | 
17 | COc1ccc([C@]23CC[C@@H](N(CCCN4CCN(C)CC4)C(=O)Nc4ccc(F)c(C(F)(F)F)c4)[C@H]2C3)cc1 (relative stereo) | 100 | 438 | 7 | 2.8 | Kb [8]: 9 nM
18 | N#Cc1cccc([C@]23CC[C@@H](N(CCN4CCCCC4)C(=O)Nc4ccc(F)c(Cl)c4)[C@H]2C3)c1 (relative stereo) | 57 | 999 |  |  | 

Row | SMILES | Activity [4] [%] | AUC(0-t) at 6 h [5] [ng·h/mL] | Activity [6] [%] | Ki [7] [nM] | other results
19 | Cc1cccc([C@]23CC[C@@H](N(CCCN4CCN(C)CC4)C(=O)Nc4ccc(F)c(Cl)c4)[C@H]2C3)c1 (relative stereo) | 0 |  | 4 | 33 | 
20 | N#Cc1cccc([C@]23CC[C@@H](N(CCN4CC[C@@H](O)C4)C(=O)Nc4ccc(F)c(Cl)c4)[C@H]2C3)c1 (stereo in doubt; (-)-23d) | 57 |  |  |  | 
21 | CN1CCN(CCCN(C(=O)Nc2ccc(F)c(Cl)c2)[C@@H]2CC[C@]3(c4ccsc4)C[C@H]23)CC1 (relative stereo) | 25 |  | 12 | 13 | 
22 | CC(C)CN1CCN(CCN(C(=O)Nc2ccc(F)c(C(F)(F)F)c2)[C@@H]2CC[C@]3(c4cccc(C#N)c4)C[C@H]23)CC1 (relative stereo) | 40 | 140 |  |  | 
23 | CN1CCN(CCCN(C(=O)Nc2ccc(F)c(Cl)c2)[C@@H]2CC[C@]3(c4ccc(F)c(F)c4)C[C@H]23)CC1 (relative stereo) | 97 | 1610 | 0 | 4.4 | 
24 | CN1CCN(CCCN(C(=O)Nc2ccc(F)c(C(F)(F)F)c2)[C@@H]2CC[C@]3(c4ccc(F)cc4)C[C@H]23)CC1 (relative stereo) | 100 | 2170 | 29 | 1.8 | Kb [8]: 15 nM
25 | CN1CCN(CCCN(C(=O)Nc2ccc(F)c(Cl)c2)[C@H]2CC[C@@H](c3cccc(C#N)c3)C2)CC1 (relative stereo) |  |  |  | 2190 | 
26 | CN1CCN(CCCN(C(=O)Nc2ccc(F)c(Cl)c2)[C@@H]2CC[C@]3(c4cccc(OC(F)(F)F)c4)C[C@H]23)CC1 (relative stereo) | 39 | 504 | 12 | 29 | 
27 | CS(=O)(=O)c1ccc([C@]23CC[C@@H](N(CC4CCN(S(C)(=O)=O)CC4)C(=O)Nc4ccc(F)c(Cl)c4)[C@H]2C3)cc1 (relative stereo) |  |  |  | 974 | 
28 | CN1CCN(CCN(C(=O)Nc2ccc(F)c(C(F)(F)F)c2)[C@@H]2CC[C@]3(c4cccc(C#N)c4)C[C@H]23)CC1 (relative stereo) | 53 | 1460 |  |  | 
29 | N#Cc1cccc(C2=CC(N(CCN3CCCC3)C(=O)Nc3cc(Cl)cc(Cl)c3)CC2)c1 (configuration not stated) |  |  |  | 605 | 
30 | CN1CCN(CCCN(C(=O)Nc2ccc(F)c(C(F)(F)F)c2)[C@@H]2CC[C@]3(c4ccc(C#N)c(F)c4)C[C@H]23)CC1 (relative stereo) | 100 | 1660 | 6 | 3.5 | 
31 | CN1CCN(CCCN(C(=O)Nc2ccc(F)c(C(F)(F)F)c2)[C@@H]2CC[C@]3(c4ccc(F)c(C#N)c4)C[C@H]23)CC1 (relative stereo) | 81 | 3080 | 36 | 4 | 
32 | CN1CCN(CCCN(C(=O)Nc2ccc(F)c(Cl)c2)[C@@H]2CC[C@]3(c4cccc(F)c4)C[C@H]23)CC1 (relative stereo) | 73 | 722 | 0 | 3.3 | 
33 | N#Cc1ccc([C@]23CC[C@@H](N(CCCN4CCNCC4)C(=O)Nc4ccc(F)c(C(F)(F)F)c4)[C@H]2C3)cc1 (relative stereo) | 27 | 3470 | 0 | 8 | Kb [8]: 9 nM
34 | CN1CCN(CCCN(C(=O)Nc2ccc(F)c(Cl)c2)[C@@H]2CC[C@]3(c4cccc(Cl)c4)C[C@H]23)CC1 |  | 436 |  |  | 
35 | CN1CCN(CCCN(C(=O)Nc2ccc(F)c(Cl)c2)[C@@H]2CC[C@@H](c3cccc(C#N)c3)C2)CC1 (relative stereo) |  |  |  | 161 | 
